In brackets after ≈: the same amount, converted by molar mass. Activity calls are given as the source filed them. The rule behind the calls is not given here.
Legend:
[1] = system: Staphylococcus aureus; experiment: Antibacterial activity against methicillin resistant Staphylococcus aureus after 24 hrs by microbroth dilution method; type: functional
Method in brief: (§1)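 Tested by CLSI-standard broth microdilution against a panel of eleven bacterial strains, Gram-positive and Gram-negative, including MRSA.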

[2] = system: Staphylococcus aureus; experiment: Antibacterial activity against Staphylococcus aureus after 24 hrs by microbroth dilution method; type: functional; method in brief: as §1
[3] = system: Staphylococcus aureus; experiment: Antibacterial activity against Staphylococcus aureus ATCC 25923 after 24 hrs by microbroth dilution method; type: functional; settings: ATCC 25923, 24 h; method in brief: as §1
[4] = system: Staphylococcus aureus; experiment: Antibacterial activity against Staphylococcus aureus ATCC 29213 after 24 hrs by microbroth dilution method; type: functional; settings: ATCC 29213, 24 h; method in brief: as §1
[5] = system: Enterococcus faecalis; experiment: Antibacterial activity against Enterococcus faecalis after 24 hrs by microbroth dilution method; type: functional; method in brief: as §1
[6] = system: Klebsiella pneumoniae; experiment: Antibacterial activity against Klebsiella pneumoniae after 24 hrs by microbroth dilution method; type: functional; method in brief: as §1
[7] = system: Escherichia coli; experiment: Antibacterial activity against Escherichia coli after 24 hrs by microbroth dilution method; type: functional; method in brief: as §1
[8] = system: Escherichia coli; experiment: Antibacterial activity against Escherichia coli ATCC 25922 after 24 hrs by microbroth dilution method; type: functional; settings: ATCC 25922, 24 h; method in brief: as §1
[9] = system: Pseudomonas aeruginosa; experiment: Antibacterial activity against Pseudomonas aeruginosa after 24 hrs by microbroth dilution method; type: functional; method in brief: as §1
[10] = system: Pseudomonas aeruginosa; experiment: Antibacterial activity against Pseudomonas aeruginosa ATCC 27853 after 24 hrs by microbroth dilution method; type: functional; settings: ATCC 27853, 24 h; method in brief: as §1
[11] = system: Acinetobacter baumannii; experiment: Antibacterial activity against Acinetobacter baumannii after 24 hrs by microbroth dilution method; type: functional; method in brief: as §1
[12] = system: Aspergillus fumigatus; experiment: Antifungal activity against Aspergillus fumigatus after 24 hrs by microbroth dilution method; type: functional
[13] = system: Aspergillus fumigatus; experiment: Potency index, ratio of fluconazole MIC to compound MIC for antifungal activity against Aspergillus fumigatus; type: functional
[14] = system: Staphylococcus aureus; experiment: Antibacterial activity against methicillin resistant Staphylococcus aureus after 16 serial passages measured after 12 hrs by microbroth dilution method; type: functional, organism-based
Method in brief: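 MRSA standard strain passaged serially with compound. Each passage starts from the bacteria grown at sub-MIC (0.5 × MIC), and the MIC is redetermined by the broth microdilution method at every passage.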

[15] = system: Staphylococcus aureus; experiment: Bactericidal activity against methicillin resistant Staphylococcus aureus assessed as reduction in bacterial load at 6 times MIC up to 1 hr by time kill assay; type: functional
Method in brief: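 MRSA grown 6 h at 37 °C and diluted to about 1.8 × 10^5 CFU/mL. Compound added at MIC and 6 × MIC, then incubated at 37 °C. Samples taken at 0, 30, 60, 90, 120, 240, 360 and 420 min, diluted 10-fold serially in 0.9% saline, plated on agar and counted after 24 h at 37 °C.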

[16] = Cytotoxicity against mouse L929 cells assessed as cell viability up to 128 ug/ml after 48 hrs by MTT assay relative to control; type: cell-based; settings: read-out: Activity
Method in brief: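 Mouse fibroblast L929 cells grown in DMEM with 10% serum and 1% penicillin/streptomycin at 37 °C, 5% CO2, seeded and cultured 24 h. Compound diluted in medium and tested in triplicate at 0, 4, 8, 16, 32, 64, 128, 256 and 512 μg/mL for 48 h. MTT in PBS added for 3–4 h, formazan dissolved in DMSO, absorbance read at 570 nm (also stated 490 nm).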

[17] = system: Cell membrane; experiment: Binding affinity to methicillin resistant Staphylococcus aureus cell membrane assessed as induction of membrane permeabilization at 12 times MIC measured for 10 to 70 mins by propidium iodide dye based fluorescence assay
Method in brief: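 MRSA cultured 12 h at 37 °C, centrifuged, washed and resuspended in 5 mM glucose/5 mM HEPES (1:1). Compound (12 × MIC) added to cuvette with cells and propidium iodide. PI uptake followed as fluorescence increase (ex 535 nm, em 617 nm).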

[18] = system: DNA; experiment: Binding affinity to methicillin resistant Staphylococcus aureus DNA assessed as hypochromic effect up to 3.5 x 10^-5mol/L by absorption spectra analysis; type: nucleic-acid assay
[19] = system: DNA; experiment: Binding affinity to methicillin resistant Staphylococcus aureus DNA by absorption spectra analysis; type: nucleic-acid assay
[20] = system: DNA; experiment: Inhibition of neutral red dye binding to methicillin resistant Staphylococcus aureus DNA up to 3.5 x 10^-5mol/L by UV-Visible absorption spectra analysis; type: nucleic-acid assay
Method in brief: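 MRSA genomic DNA with A260/A280 > 1.8 in Tris-HCl buffer pH 7.4, combined with aqueous neutral red dye stock. Competitive displacement followed by UV-vis absorption spectroscopy.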

[21] = system: Candida albicans; experiment: Antifungal activity against Candida albicans ATCC 90023 after 24 hrs by microbroth dilution method; type: functional; settings: ATCC 90023, 24 h

Row | Compound | MIC [1] | MIC [2] | MIC [3] | MIC [4] | MIC [5] | MIC [6] | MIC [7] | MIC [8] | MIC [9] | MIC [10] | MIC [11] | MIC [12] | Ratio [13] | further results
1 | CCCCCn1c(CCCC)nc(Cl)c1C(Nc1ncccn1)P(=O)(OCC)OCC (stereo not given) | 4 µg/mL (≈ 8.48 µM) | 64 µg/mL (≈ 136 µM) | 32 µg/mL (≈ 67.8 µM) | 64 µg/mL (≈ 136 µM) | 8 µg/mL (≈ 17 µM) | 8 µg/mL (≈ 17 µM) | 128 µg/mL (≈ 271 µM) | 16 µg/mL (≈ 33.9 µM) | 64 µg/mL (≈ 136 µM) | 64 µg/mL (≈ 136 µM) | 32 µg/mL (≈ 67.8 µM) | > 16 µg/mL | 16 | Activity [14]: Active; Activity [15]: >3 deltalog10CFU/ml; viability at 48 h [16]: ≤ 80%; Activity [17]: Active; Activity [18]: Active; K [19]: 6.84 ×10³ L/mol; inhibition [20]: Active
2 | CCOP(=O)(OCC)C(Nc1ncccn1)c1ccc([N+](=O)[O-])cc1 (stereo not given) | 128 µg/mL (≈ 349 µM) | 256 µg/mL (≈ 699 µM) | 8 µg/mL (≈ 21.8 µM) | 256 µg/mL (≈ 699 µM) | 32 µg/mL (≈ 87.4 µM) | 256 µg/mL (≈ 699 µM) | 256 µg/mL (≈ 699 µM) | 128 µg/mL (≈ 349 µM) | 256 µg/mL (≈ 699 µM) | 16 µg/mL (≈ 43.7 µM) | 128 µg/mL (≈ 349 µM) | > 16 µg/mL | 16 | 
3 | CCCCc1nc(Cl)c(C(Nc2ncccn2)P(=O)(OCC)OCC)n1CCC (stereo not given) | 8 µg/mL (≈ 18 µM) | 256 µg/mL (≈ 577 µM) | 64 µg/mL (≈ 144 µM) | 128 µg/mL (≈ 288 µM) | 128 µg/mL (≈ 288 µM) | 64 µg/mL (≈ 144 µM) | 256 µg/mL (≈ 577 µM) | 128 µg/mL (≈ 288 µM) | 128 µg/mL (≈ 288 µM) | 128 µg/mL (≈ 288 µM) | 64 µg/mL (≈ 144 µM) | > 16 µg/mL | 16 | 
4 | CCOP(=O)(OCC)C(Nc1ncccn1)c1ccc(Cl)cc1Cl (stereo not given) | 8 µg/mL (≈ 20.5 µM) | 64 µg/mL (≈ 164 µM) | 8 µg/mL (≈ 20.5 µM) | 64 µg/mL (≈ 164 µM) | 32 µg/mL (≈ 82 µM) | 64 µg/mL (≈ 164 µM) | 256 µg/mL (≈ 656 µM) | 16 µg/mL (≈ 41 µM) | 64 µg/mL (≈ 164 µM) | 8 µg/mL (≈ 20.5 µM) | 64 µg/mL (≈ 164 µM) | > 16 µg/mL | 16 | MIC [21]: 8 µg/mL (≈ 20.5 µM)
5 | CCCCc1nc(Cl)c(C(Nc2ncccn2)P(=O)(OCC)OCC)n1CC (stereo not given) | 256 µg/mL (≈ 596 µM) | 512 µg/mL (≈ 1190 µM) | 128 µg/mL (≈ 298 µM) | 256 µg/mL (≈ 596 µM) | 64 µg/mL (≈ 149 µM) | 128 µg/mL (≈ 298 µM) | 256 µg/mL (≈ 596 µM) | 256 µg/mL (≈ 596 µM) | 256 µg/mL (≈ 596 µM) | 256 µg/mL (≈ 596 µM) | 256 µg/mL (≈ 596 µM) | > 16 µg/mL | 16 | 
6 | CCOP(=O)(OCC)C(Nc1ncccn1)c1c[nH]c2ccccc12 (stereo not given) | 4 µg/mL (≈ 11.1 µM) | 256 µg/mL (≈ 710 µM) | 256 µg/mL (≈ 710 µM) | 128 µg/mL (≈ 355 µM) | 256 µg/mL (≈ 710 µM) | 64 µg/mL (≈ 178 µM) | 256 µg/mL (≈ 710 µM) | 256 µg/mL (≈ 710 µM) | 256 µg/mL (≈ 710 µM) | 256 µg/mL (≈ 710 µM) | 128 µg/mL (≈ 355 µM) | > 16 µg/mL | 16 | 
7 | CCOP(=O)(OCC)C(Nc1ncccn1)c1ccc(C)cc1 (stereo not given) | 128 µg/mL (≈ 382 µM) | 256 µg/mL (≈ 763 µM) | 16 µg/mL (≈ 47.7 µM) | 256 µg/mL (≈ 763 µM) | 8 µg/mL (≈ 23.9 µM) | 128 µg/mL (≈ 382 µM) | 256 µg/mL (≈ 763 µM) | 128 µg/mL (≈ 382 µM) | 256 µg/mL (≈ 763 µM) | 64 µg/mL (≈ 191 µM) | 128 µg/mL (≈ 382 µM) | > 16 µg/mL | 16 | 
8 | C#CCn1c(CCCC)nc(Cl)c1C(Nc1ncccn1)P(=O)(OCC)OCC (stereo not given) | 128 µg/mL (≈ 291 µM) | 64 µg/mL (≈ 145 µM) | 32 µg/mL (≈ 72.7 µM) | 256 µg/mL (≈ 582 µM) | 256 µg/mL (≈ 582 µM) | 256 µg/mL (≈ 582 µM) | 256 µg/mL (≈ 582 µM) | 128 µg/mL (≈ 291 µM) | 256 µg/mL (≈ 582 µM) | 256 µg/mL (≈ 582 µM) | 128 µg/mL (≈ 291 µM) | > 16 µg/mL | 16 | 
9 | CCOP(=O)(OCC)C(Nc1ncccn1)c1ccc(Cl)cc1 (stereo not given) | 64 µg/mL (≈ 180 µM) | 256 µg/mL (≈ 720 µM) | 64 µg/mL (≈ 180 µM) | 256 µg/mL (≈ 720 µM) | 32 µg/mL (≈ 89.9 µM) | 128 µg/mL (≈ 360 µM) | 512 µg/mL (≈ 1440 µM) | 256 µg/mL (≈ 720 µM) | 256 µg/mL (≈ 720 µM) | 8 µg/mL (≈ 22.5 µM) | 128 µg/mL (≈ 360 µM) | > 16 µg/mL | 16 | MIC [21]: 8 µg/mL (≈ 22.5 µM)
10 | CCOP(=O)(OCC)C(Nc1ncccn1)c1ccc2c(c1)c1cc(C=O)ccc1n2CC (stereo not given) | 128 µg/mL (≈ 274 µM) | 256 µg/mL (≈ 549 µM) | 256 µg/mL (≈ 549 µM) | 256 µg/mL (≈ 549 µM) | 16 µg/mL (≈ 34.3 µM) | 256 µg/mL (≈ 549 µM) | 512 µg/mL (≈ 1100 µM) | 256 µg/mL (≈ 549 µM) | 256 µg/mL (≈ 549 µM) | 256 µg/mL (≈ 549 µM) | 128 µg/mL (≈ 274 µM) | > 16 µg/mL | 16 | 
11 | CCOP(=O)(OCC)C(Nc1ncccn1)c1ccc2oc(=O)ccc2c1 (stereo not given) | 256 µg/mL (≈ 658 µM) | 128 µg/mL (≈ 329 µM) | 64 µg/mL (≈ 164 µM) | 128 µg/mL (≈ 329 µM) | 512 µg/mL (≈ 1320 µM) | 512 µg/mL (≈ 1320 µM) | 512 µg/mL (≈ 1320 µM) | 256 µg/mL (≈ 658 µM) | 64 µg/mL (≈ 164 µM) | 512 µg/mL (≈ 1320 µM) | 64 µg/mL (≈ 164 µM) | > 16 µg/mL | 16 | 
12 | O=[N+]([O-])c1ccc(C(Nc2ncccn2)P(=O)(O)O)cc1 (stereo not given) | 128 µg/mL (≈ 413 µM) | 128 µg/mL (≈ 413 µM) | 128 µg/mL (≈ 413 µM) | 128 µg/mL (≈ 413 µM) | 128 µg/mL (≈ 413 µM) | 256 µg/mL (≈ 825 µM) | 128 µg/mL (≈ 413 µM) | 128 µg/mL (≈ 413 µM) | 128 µg/mL (≈ 413 µM) | 256 µg/mL (≈ 825 µM) | 256 µg/mL (≈ 825 µM) | > 16 µg/mL | 16 | 
